The test system of one assay is HUVECs. As to the kind of experiment: Cell Death Detection ELISA. It counts as cell-based, human. Particulars: 100 μM, 24 h. An outline of the steps: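 HUVECs (passages 5–10) seeded at 1–1.5 × 10^4 cells/well and pre-starved 3 h in 2% FBS medium. Co-treated with 100 μM test peptide plus 15 ng/ml VEGF for 24 h. Apoptosis read as cytoplasmic histone-associated DNA fragments by photometric ELISA at 405 nm. Fold change taken against VEGF-only cells set as 1. Mean ± SEM, at least three independent experiments, ANOVA.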
On the technique in general: ELISA stands for enzyme-linked immunosorbent assay.

The target in assay [1] is Glucose regulated protein 78 kDa (GRP78), recombinant protein immobilised for SPR (UniProt P11021). In words: SPR. (In general: In SPR one partner is held on a chip, and binding of the other changes the refractive index at the surface.)
Assay [2] relates to human HBT 3477 breast cancer. The note with it: 250 μg/mouse, nude mice; cited from earlier work.
In a further assay the test system is Cell-surface GRP78. Particulars: ISM protein as ligand of cell-surface GRP78; cited from earlier work.

Chain of UniProt P11021 (P11021 19-654): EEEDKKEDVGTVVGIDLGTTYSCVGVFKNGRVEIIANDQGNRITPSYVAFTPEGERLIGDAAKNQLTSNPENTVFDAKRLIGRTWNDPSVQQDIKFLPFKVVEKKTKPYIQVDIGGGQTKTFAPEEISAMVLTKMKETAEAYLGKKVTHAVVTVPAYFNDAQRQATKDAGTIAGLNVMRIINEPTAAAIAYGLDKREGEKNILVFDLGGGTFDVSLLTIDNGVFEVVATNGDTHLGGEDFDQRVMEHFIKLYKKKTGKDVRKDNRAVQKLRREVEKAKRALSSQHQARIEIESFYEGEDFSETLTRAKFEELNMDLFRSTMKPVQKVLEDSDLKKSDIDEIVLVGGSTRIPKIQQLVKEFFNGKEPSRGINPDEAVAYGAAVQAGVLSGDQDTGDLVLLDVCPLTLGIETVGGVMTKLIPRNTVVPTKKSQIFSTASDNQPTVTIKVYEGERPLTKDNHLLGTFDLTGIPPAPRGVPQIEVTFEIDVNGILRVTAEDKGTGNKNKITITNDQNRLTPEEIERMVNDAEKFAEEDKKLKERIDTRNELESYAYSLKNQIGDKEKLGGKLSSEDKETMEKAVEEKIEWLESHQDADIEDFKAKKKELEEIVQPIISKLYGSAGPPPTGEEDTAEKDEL

In the case of cyclo(KRAAF) [GR35], the “proapoptotic activity towards HUVECs (in words)” value in the assay on HUVECs was “significantly reduced its proapoptotic activity”.
Regarding cyclo(KRKDF) [GR16], in the assay on HUVECs (HUVECs, Cell Death Detection ELISA, Fig. 1a legend), the “apoptosis, relative fold change” value is “over 1.4”.
For “BC71, cyclic peptide c[(bA)(k)RKD(2-D-Nal)]”, the Kd in assay [1] was found to be 211 µM.
For cilengitide, the “suppression of tumor growth as single agent” value in assay [2] is on record as “ineffective”.

B1: ISM: secreted proapoptotic protein, high-affinity ligand of cell-surface GRP78 (protein, UniProt B1AKI9 30-464, looked up)
Isthmin-1: ADGPDAAAGNASQAQLQNNLNVGSDTTSETSFSLSKEAPREHLDHQAAHQPFPRPRFRQETGHPSLQRDFPRSFLLDLPNFPDLSKADINGQNPNIQVTIEVVDGPDSEADKDQHPENKPSWSVPSPDWRAWWQRSLSLARANSGDQDYKYDSTSDDSNFLNPPRGWDHTAPGHRTFETKDQPEYDSTDGEGDWSLWSVCSVTCGNGNQKRTRSCGYACTATESRTCDRPNCPGIEDTFRTAATEVSLLAGSEEFNATKLFEVDTDSCERWMSCKSEFLKKYMHKVMNDLPSCPCSYPTEVAYSTADIFDRIKRKDFRWKDASGPKEKLEIYKPTARYCIRSMLSLESTTLAAQHCCYGDNMQLITRGKGAGTPNLISTEFSAELHYKVDVLPWIICKGDWSRYNEARPPNNGQKCTESPSDEDYIKQFQEAREY
As to B1, in the assay on Cell-surface GRP78, the dissociation constant Kd was 8.6 nM.

One may read the Kd as a measure of binding affinity in units of concentration.

Values taken from article PMC6085501 (EBioMedicine, 2018).
